Reference: ChEMBL document CHEMBL1143797, “Synthesis, characterization and in vitro biological studies of novel cyano derivatives of N-alkyl and N-aryl piperazine” (2007)
Converted amounts (≈) assume the structure as drawn. The source made the active and inactive calls. The rule behind the calls is not given here.

Assays:
[1] = test system: Pseudomonas aeruginosa; assay: Antibacterial activity against Pseudomonas aeruginosa MTCCB 741 at 30 ug/disc after 48 hrs by disc diffusion method; assay type: functional; conditions: for zone of inhibition at 30 µg/disc: read-out: IZ
In short: (§1)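 Compound-impregnated discs were placed on agar plates pre-inoculated with the bacterial strain and incubated at 37 °C. Zones of inhibition around the discs were read at 48 h. Gentamicin served as the standard control, alongside a solvent-only (DMSO) disc.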

[2] = test system: Staphylococcus aureus; assay: Antibacterial activity against Staphylococcus aureus MTCCB 737 after 18-20 hrs by broth dilution method; assay type: functional
In short: (§2)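 MIC was found by microbroth dilution in Mueller-Hinton broth with serial two-fold compound dilutions. The inoculum came from a 4–6 h broth culture adjusted to 0.5 McFarland, then diluted in broth to a final 3 × 10⁶ cfu/ml.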

[3] = test system: Escherichia coli; assay: Antibacterial activity against Escherichia coli MTCCB 1652 at 30 ug/disc after 48 hrs by disc diffusion method; assay type: functional; conditions: for zone of inhibition at 30 µg/disc: read-out: IZ; in short: as §1
[4] = test system: Staphylococcus aureus; assay: Antibacterial activity against Staphylococcus aureus MTCCB 737 at 30 ug/disc after 48 hrs by disc diffusion method; assay type: functional; conditions: for zone of inhibition at 30 µg/disc: read-out: IZ; in short: as §1
[5] = test system: Escherichia coli; assay: Antibacterial activity against Escherichia coli MTCCB 1652 after 18-20 hrs by broth dilution method; assay type: functional; in short: as §2
[6] = test system: Pseudomonas aeruginosa; assay: Antibacterial activity against Pseudomonas aeruginosa MTCCB 741 after 18-20 hrs by broth dilution method; assay type: functional; in short: as §2
[7] = test system: Staphylococcus epidermidis; assay: Antibacterial activity against Staphylococcus epidermidis MTCCB 1824 at 30 ug/disc after 48 hrs by disc diffusion method; assay type: functional; conditions: for zone of inhibition at 30 µg/disc: read-out: IZ; in short: as §1
[8] = test system: Staphylococcus epidermidis; assay: Antibacterial activity against Staphylococcus epidermidis MTCCB 1824 after 18-20 hrs by broth dilution method; assay type: functional; in short: as §2
[9] = test system: Aspergillus niger; assay: Antifungal activity against Aspergillus niger ITCC 5405 by micro-broth dilution method; assay type: functional
[10] = test system: Aspergillus flavus; assay: Antifungal activity against Aspergillus flavus ITCC 5192 by micro-broth dilution method; assay type: functional
[11] = test system: Aspergillus fumigatus; assay: Antifungal activity against Aspergillus fumigatus ITCC 4517 by micro-broth dilution method; assay type: functional
[12] = test system: Aspergillus niger; assay: Antifungal activity against Aspergillus niger ITCC 5405 by percentage spore germination inhibition method; assay type: functional
In short: (§3)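 Compound serially double-diluted in culture medium in 96-well plates, triplicate wells per concentration. Each well inoculated with spore suspension of about 100 ± 5 spores and incubated at 37 °C for 16 h. Germinated and non-germinated spores counted by inverted microscope. MIC90 is the lowest concentration giving >90% inhibition of spore germination.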

[13] = test system: Aspergillus niger; assay: Antifungal activity against Aspergillus niger ITCC 5405 by disc diffusion method; assay type: functional
In short: (§4)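 Agar plates inoculated with Aspergillus spores; sterile 5.0 mm filter-paper discs loaded with test compound over a range of 750–1.46 (unit as printed unclear) and placed on the surface. Incubated at 37 °C; zones read at 24, 48 and 96 h. MIC was taken as the lowest concentration giving an inhibition zone of at least 6.0 mm diameter.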

[14] = test system: Aspergillus fumigatus; assay: Antifungal activity against Aspergillus fumigatus ITCC 4517 by disc diffusion method; assay type: functional; in short: as §4
[15] = test system: Aspergillus flavus; assay: Antifungal activity against Aspergillus flavus ITCC 5192 by disc diffusion method; assay type: functional; in short: as §4
[16] = test system: Aspergillus flavus; assay: Antifungal activity against Aspergillus flavus ITCC 5192 by percentage spore germination inhibition method; assay type: functional; in short: as §3
[17] = test system: Aspergillus fumigatus; assay: Antifungal activity against Aspergillus fumigatus ITCC 4517 by percentage spore germination inhibition method; assay type: functional; in short: as §3
[18] = test system: HeLa; assay: Cytotoxicity against Hela cells at 30 ug after 48 hrs by MTT assay relative to gentamicin; assay type: functional, Homo sapiens
In short: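 HeLa cells were grown in DMEM with 10% heat-inactivated FBS and penicillin-streptomycin at 37 °C, 5% CO₂, seeded at 8 × 10³ cells/well and allowed 16 h to adhere. They were exposed to compound in serum-free DMEM for 4 h, then kept 48 h in growth medium. MTT was added for 2 h, formazan was dissolved in isopropanol/0.06 M HCl/0.5% SDS, and A540 was read. Viability is % of untreated cells, with gentamicin as comparator.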

| Compound | zone of inhibition at 30 µg/disc [1] [mm] | MIC [2] [µg/mL] | zone of inhibition at 30 µg/disc [3] [mm] | zone of inhibition at 30 µg/disc [4] [mm] | MIC [5] [µg/mL] | MIC [6] [µg/mL] | zone of inhibition at 30 µg/disc [7] [mm] | MIC [8] [µg/mL] | Activity [9] | Activity [12] | Activity [13] | MIC [10] [µg/mL] | MIC [11] [µg/mL] | MIC [16] [µg/mL] | MIC [17] [µg/mL] | also measured |
| --- | --- | --- | --- | --- | --- | --- | --- | --- | --- | --- | --- | --- | --- | --- | --- | --- |
| COc1ccccc1N1CCN(CC#N)CC1 | 8 | 625 (≈ 2700 µM) | 10 | 9 | 310 (≈ 1340 µM) | 625 (≈ 2700 µM) | 8 | 625 (≈ 2700 µM) | – | – | – | – | – | – | – | – |
| N#CCCN1CCN(CCC#N)CC1 | 11 | 310 (≈ 1610 µM) | 10 | 11 | 625 (≈ 3250 µM) | 156 (≈ 813 µM) | 9 | 625 (≈ 3250 µM) | inactive | inactive | inactive | – | – | – | – | Activity [10]: inactive; Activity [11]: inactive; Activity [14]: inactive; Activity [15]: inactive; Activity [16]: inactive |
| C[C@@H]1[C@H](O)[C@@H](C)/C=C/C=C/C=C/C=C/C=C/C=C/C=C/[C@H](O[C@@H]2O[C@H](C)[C@@H](O)[C@H](N)[C@@H]2O)C[C@@H]2O[C@](O)(C[C@@H](O)C[C@@H](O)[C@H](O)CC[C@@H](O)C[C@@H](O)CC(=O)O[C@H]1C)C[C@H](O)[C@H]2C(=O)O [AMPHOTERICIN B] | – | – | – | – | – | – | – | – | – | – | – | 5 (≈ 5.41 µM) | 5 (≈ 5.41 µM) | 5 (≈ 5.41 µM) | 5 (≈ 5.41 µM) | MIC [9]: 5 µg/mL (≈ 5.41 µM); MIC [12]: 5 µg/mL (≈ 5.41 µM); MIC [13]: 2.5 µg/disc; MIC [14]: 2.5 µg/disc; MIC [15]: 2.5 µg/disc |
| N#CCCN1CCN(Cc2ccccc2)CC1 | – | – | – | – | – | – | – | – | – | – | – | – | – | – | – | Activity [1]: inactive; Activity [2]: inactive; Activity [4]: inactive; Activity [6]: inactive; Activity [7]: inactive; Activity [8]: inactive |
| GENTAMICIN | – | 9.8 | – | – | 19.5 | 19.5 | – | 19.5 | – | – | – | – | – | – | – | inhibition zone (IZ) [1]: 19 mm; inhibition zone (IZ) [3]: 18 mm; inhibition zone (IZ) [4]: 20 mm; inhibition zone (IZ) [7]: 18 mm |
| N#CCCN1CCNCC1 | – | – | – | – | – | – | – | – | – | – | – | – | – | – | – | Activity [1]: inactive; Activity [2]: inactive; Activity [4]: inactive; Activity [6]: inactive; Activity [7]: inactive; Activity [8]: inactive |
| N#CCCN1CCN(c2ccccc2)CC1 | 9 | 156 (≈ 726 µM) | 12 | 13 | 156 (≈ 726 µM) | 625 (≈ 2900 µM) | 12 | 156 (≈ 726 µM) | – | – | – | 500 (≈ 2320 µM) | 250 (≈ 1160 µM) | 250 (≈ 1160 µM) | 250 (≈ 1160 µM) | Activity [18]: 60%; MIC [9]: 500 µg/mL (≈ 2320 µM); MIC [12]: 250 µg/mL (≈ 1160 µM) |
| N#CCN1CCN(c2ccccc2)CC1 | 13 | 310 (≈ 1540 µM) | 9 | 10 | 310 (≈ 1540 µM) | 156 (≈ 777 µM) | 12 | 156 (≈ 777 µM) | – | – | – | 500 (≈ 2480 µM) | 500 (≈ 2480 µM) | 500 (≈ 2480 µM) | 250 (≈ 1240 µM) | Activity [18]: >95%; MIC [9]: 500 µg/mL (≈ 2480 µM); MIC [12]: 250 µg/mL (≈ 1240 µM) |
| CN1CCN(CCC#N)CC1 | 19 | 310 (≈ 2030 µM) | 18 | 10 | 39.1 (≈ 255 µM) | 19.5 (≈ 127 µM) | 11 | 156 (≈ 1020 µM) | inactive | inactive | inactive | – | – | – | – | Activity [10]: inactive; Activity [11]: inactive; Activity [14]: inactive; Activity [15]: inactive; Activity [16]: inactive; Activity [17]: inactive |
| CN1CCN(CC#N)CC1 | 9 | 310 (≈ 2230 µM) | 12 | 12 | 310 (≈ 2230 µM) | 625 (≈ 4490 µM) | 8 | 625 (≈ 4490 µM) | – | – | – | 500 (≈ 3590 µM) | 500 (≈ 3590 µM) | 250 (≈ 1800 µM) | 500 (≈ 3590 µM) | MIC [9]: 500 µg/mL (≈ 3590 µM); MIC [12]: 250 µg/mL (≈ 1800 µM); MIC [13]: 93.7 µg/disc; MIC [15]: 93.8 µg/disc |
| COc1ccccc1N1CCN(CCC#N)CC1 | 9 | 156 (≈ 637 µM) | 11 | 12 | 156 (≈ 637 µM) | 625 (≈ 2550 µM) | 9 | 625 (≈ 2550 µM) | inactive | inactive | inactive | 1000 (≈ 4080 µM) | 500 (≈ 2040 µM) | 500 (≈ 2040 µM) | 500 (≈ 2040 µM) | – |
| N#CCN1CCN(Cc2ccccc2)CC1 | 13 | 19.5 (≈ 90.6 µM) | 9 | 18 | 625 (≈ 2900 µM) | 156 (≈ 726 µM) | 10 | 310 (≈ 1440 µM) | inactive | inactive | inactive | – | – | – | – | Activity [10]: inactive; Activity [11]: inactive; Activity [15]: inactive; Activity [16]: inactive |
| N#CCN1CCN(c2ccccc2[N+](=O)[O-])CC1 | – | – | – | – | – | – | – | – | – | – | – | – | – | – | – | Activity [18]: 60%; Activity [1]: inactive; Activity [2]: inactive; Activity [4]: inactive; Activity [6]: inactive; Activity [7]: inactive; Activity [8]: inactive |
| N#CCCN1CCN(CCO)CC1 | 15 | 19.5 (≈ 106 µM) | 15 | 18 | 39.1 (≈ 213 µM) | 39.1 (≈ 213 µM) | 11 | 310 (≈ 1690 µM) | inactive | inactive | inactive | – | – | – | – | Activity [18]: 60%; Activity [10]: inactive; Activity [11]: inactive; Activity [14]: inactive; Activity [15]: inactive; Activity [16]: inactive; Activity [17]: inactive |
